According to ChEMBL document CHEMBL1135535, “Discovery and optimization of a series of carbazole ureas as NPY5 antagonists for the treatment of obesity” (J Med Chem, 2002):
One block for each compound: values may come before it.

Tests used:
[1] = target: T1, Neuropeptide Y receptor type 5 (Homo sapiens, UniProt Q15761); experiment: Binding affinity to the human Neuropeptide Y receptor Y5 (NPY5)
T1 sequence (Q15761 whole entry): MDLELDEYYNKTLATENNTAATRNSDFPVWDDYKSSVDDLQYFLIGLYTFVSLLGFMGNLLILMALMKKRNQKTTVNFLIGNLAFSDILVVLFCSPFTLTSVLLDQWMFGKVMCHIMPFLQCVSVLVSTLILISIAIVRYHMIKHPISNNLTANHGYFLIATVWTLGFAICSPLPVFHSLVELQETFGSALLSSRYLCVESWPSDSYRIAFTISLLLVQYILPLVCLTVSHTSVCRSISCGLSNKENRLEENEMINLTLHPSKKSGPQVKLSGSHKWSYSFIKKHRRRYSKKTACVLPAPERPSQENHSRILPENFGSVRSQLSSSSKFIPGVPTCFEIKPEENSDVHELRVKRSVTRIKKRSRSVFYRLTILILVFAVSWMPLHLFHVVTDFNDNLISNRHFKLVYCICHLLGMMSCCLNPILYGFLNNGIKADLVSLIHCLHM
Procedure, shortened: (§1)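 Membranes from Hi5 insect cells infected 48 h with baculovirus carrying rat or human NPY-5 receptor, prepared by sonication in hypotonic Tris/EDTA/sucrose buffer and harvested on a 41% sucrose cushion. 0.01 µCi [125I]PYY incubated with membranes and compound in HEPES buffer (CaCl2, MgCl2, 0.5% BSA, pH 7.4) for 2 h at room temperature. Filtered onto PEI-treated GF/C plates, then scintillation counted.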

Salmonella typhimurium [2] = experiment: Mutagenicity (Ames activity) for Salmonella Typhimurium TA100 in the presence of rat liver S9 mix, at 100 ug/plate conc.; format: functional, Salmonella enterica subsp. enterica serovar Typhimurium
Procedure, shortened: (§2)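 Ames plate incorporation assay with S. typhimurium TA98 and TA100, run as described by Maron and Ames. Metabolic activation used S9 mix from livers of Aroclor 1254-treated Sprague–Dawley rats with an NADPH-generating cofactor system. Test substance given at 3.3–100 µg/plate. Read-out was revertant colonies per plate against a solvent control.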

Salmonella typhimurium [3] = experiment: Mutagenicity (Ames activity) for Salmonella Typhimurium TA100 in the presence of rat liver S9 mix, at 10 ug/plate conc.; format: functional, Salmonella enterica subsp. enterica serovar Typhimurium; procedure, shortened: as §2
Salmonella typhimurium [4] = experiment: Mutagenicity (Ames activity) for Salmonella Typhimurium TA100 in the presence of rat liver S9 mix, at 3.3 ug/plate conc.; format: functional, Salmonella enterica subsp. enterica serovar Typhimurium; procedure, shortened: as §2
Salmonella typhimurium [5] = experiment: Mutagenicity (Ames activity) for Salmonella Typhimurium TA100 in the presence of rat liver S9 mix, at 33 ug/plate conc.; format: functional, Salmonella enterica subsp. enterica serovar Typhimurium; procedure, shortened: as §2
Salmonella typhimurium [6] = experiment: Ames activity in TA 98+S9, expressed as maximum fold increase in mutation frequency; format: functional, Salmonella enterica subsp. enterica serovar Typhimurium
Procedure, shortened: (§3)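 Salmonella typhimurium TA98 plate incorporation assay with S9 mix. The S9 is the postmitochondrial fraction of livers from Aroclor 1254-treated Sprague–Dawley rats, supplemented with cofactors for NADPH generation. Tested across 6–2000 μg/plate. The value is the maximum increase in mutation frequency relative to background across that dose range.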

Salmonella typhimurium [7] = experiment: Mutagenicity (Ames activity) for Salmonella Typhimurium TA98 in the presence of rat liver S9 mix, at 100 ug/plate conc.; format: functional, Salmonella enterica subsp. enterica serovar Typhimurium; procedure, shortened: as §2
Salmonella typhimurium [8] = experiment: Mutagenicity (Ames activity) for Salmonella Typhimurium TA98 in the presence of rat liver S9 mix, at 10 ug/plate conc.; format: functional, Salmonella enterica subsp. enterica serovar Typhimurium; procedure, shortened: as §2
Salmonella typhimurium [9] = experiment: Mutagenicity (Ames activity) for Salmonella Typhimurium TA98 in the presence of rat liver S9 mix, at 3.3 ug/plate conc.; format: functional, Salmonella enterica subsp. enterica serovar Typhimurium; procedure, shortened: as §2
Salmonella typhimurium [10] = experiment: Mutagenicity (Ames activity) for Salmonella Typhimurium TA98 in the presence of rat liver S9 mix, at 33 ug/plate conc.; format: functional, Salmonella enterica subsp. enterica serovar Typhimurium; procedure, shortened: as §2
Rattus norvegicus [11] = experiment: Concentration of compound in rat CSF after oral dosing at 2 mg/kg after 90 min; format: functional, organism-based; parameters: dose 2 mg/kg
Procedure, shortened: (§4)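 Single oral dose of 2 mg/kg to rats. Plasma, whole brain and CSF concentrations were measured at 90 min.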

Rattus norvegicus [12] = experiment: Concentration of compound in rat whole brain after oral dosing at 2 mg/kg after 90 min; format: functional, organism-based; parameters: dose 2 mg/kg; procedure, shortened: as §4
Rattus norvegicus [13] = experiment: Concentration of compound in rat plasma after oral dosing at 2 mg/kg after 90 min; format: functional, organism-based; parameters: dose 2 mg/kg; procedure, shortened: as §4
Salmonella typhimurium [14] = experiment: Ames activity in TA 98+S9, expressed as maximum fold increase in mutation frequency; NI means no increase; format: functional, organism-based; details: Salmonella enterica subsp. enterica serovar Typhimurium; procedure, shortened: as §3
[15] = Clearance level at a dose 10 umol/kg administered intravenously; format: ADME, organism-based; details: in vivo, iv
[16] = Bioavailability of compound at a dose 30 umol/kg administered orally; format: ADME, organism-based; details: eutheria, in vivo, po, at 30 µmol/kg
[17] = Volume of distribution of compound at a dose 10 umol/kg was administered intravenously; format: ADME, organism-based; details: in vivo, iv, read-out: Vss
[18] = Half-life of compound at a dose 30 umol/kg administered orally; format: ADME, organism-based; details: in vivo, po
[19] = Half-life of compound at a dose 10 umol/kg was administered intravenously; format: ADME, organism-based; details: in vivo, iv
[20] = Tmax of compound at a dose 30 umol/kg administered orally; format: ADME, organism-based; details: in vivo, po
[21] = Maximum concentration of compound at a dose 30 umol/kg administered orally; format: ADME, organism-based; parameters: dose 30 umol/kg, route oral; details: in vivo, po
[22] = target: T1, Neuropeptide Y receptor type 5; experiment: Compound was evaluated for functional antagonism of Neuropeptide Y receptor Y5 activity in cellular Ca flux
[23] = target: T1, Neuropeptide Y receptor type 5; experiment: The compound was evaluated in vitro for: human Neuropeptide Y receptor Y5 functional antagonism
[24] = Percent inhibition of 5-HT2b and adenosine transport at 10 uM Y1, Y2, Y4 and 80 other receptors at > 10 uM; format: functional
Procedure, shortened: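 Selectivity screen with compound tested at 10 µM for binding to 5HT2b receptor and for inhibition of adenosine transport. Y1, Y2, Y4 and 80 other receptors were also screened. Human Y1, Y2 and Y4 membranes came from SK-N-MC cells, KAN-TS cells and stable Y4-expressing CHO cells, using the [125I]PYY filtration binding format.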

[25] = Half life in rat was reported; format: ADME, organism-based; details: in vivo
Procedure, shortened: (§5)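 Rats received a DMA:PEG:H2O 1:1:1 solution, iv at 10 µmol/kg and po at 30 µmol/kg. Half-life, Vss, clearance, Cmax, Tmax and oral bioavailability were derived from plasma levels.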

[26] = target: T1, Neuropeptide Y receptor type 5; experiment: In vitro human Neuropeptide Y receptor Y5 functional antagonism (reporter gene assay)
[27] = target: T2, Neuropeptide Y receptor type 5 (Rattus norvegicus, UniProt Q63634); experiment: Binding affinity against rat Neuropeptide Y receptor Y5; procedure, shortened: as §1
T2 sequence (Q63634 whole entry): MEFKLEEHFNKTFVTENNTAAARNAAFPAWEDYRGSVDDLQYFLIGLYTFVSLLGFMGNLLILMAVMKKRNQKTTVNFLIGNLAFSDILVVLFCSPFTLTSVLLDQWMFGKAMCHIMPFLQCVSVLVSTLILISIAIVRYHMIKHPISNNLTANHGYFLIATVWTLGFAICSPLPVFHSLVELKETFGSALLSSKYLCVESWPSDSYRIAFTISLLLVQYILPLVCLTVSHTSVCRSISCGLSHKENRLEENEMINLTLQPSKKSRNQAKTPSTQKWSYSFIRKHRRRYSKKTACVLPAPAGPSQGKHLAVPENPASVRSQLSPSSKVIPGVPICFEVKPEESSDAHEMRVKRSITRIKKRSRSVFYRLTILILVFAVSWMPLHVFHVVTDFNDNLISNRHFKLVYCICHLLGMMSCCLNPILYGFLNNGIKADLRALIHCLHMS

[28] = Bioavailability in rat; format: ADME, organism-based; details: in vivo, read-out: Bioavailabiility; procedure, shortened: as §5
[29] = Compound was evaluated for functional antagonism of NPY activity in cellular Ca flux

- IC50 [1]: 350 nM
SMILES: CN(C)S(=O)(=O)n1c2ccccc2c2cc(NC(=O)N3CCOCC3)ccc21

- IC50 [1]: 8 nM
SMILES: CN(C)S(=O)(=O)n1c2ccccc2c2cc(NC(=O)CCc3ccncc3)ccc21

- IC50 [1]: 230 nM
SMILES: O=C(CCc1ccncc1)Nc1ccc2[nH]c3ccccc3c2c1

- IC50 [1]: 2 nM
SMILES: CC(C)n1c2ccccc2c2cc(NC(=O)N3CCOCC3)ccc21

- IC50 [1]: 2250 nM
SMILES: CCn1c2ccccc2c2cc(CC(=O)NCc3ccncc3)ccc21

SMILES: CCn1c2ccccc2c2cc(N)ccc21
- Revertant colonies per plate (Salmonella typhimurium [2]): 483
- Revertant colonies per plate (Salmonella typhimurium [3]): 358
- Revertant colonies per plate (Salmonella typhimurium [4]): 192
- Revertant colonies per plate (Salmonella typhimurium [5]): 466
- Mutation frequency (Salmonella typhimurium [6]): 43
- Revertant colonies per plate (Salmonella typhimurium [7]): 897
- Revertant colonies per plate (Salmonella typhimurium [8]): 1416
- Revertant colonies per plate (Salmonella typhimurium [9]): 623
- Revertant colonies per plate (Salmonella typhimurium [10]): 1227

- IC50 [1]: 1 nM
SMILES: CC(C)n1c2ccccc2c2cc(NC(=O)CCc3ccncc3)ccc21

- IC50 [1]: 7 nM
SMILES: CCn1c2ccccc2c2cc(NC(=O)N3CCOCC3)ccc21
- Concentration (Rattus norvegicus [11]): 17 nM
- Concentration (Rattus norvegicus [12]): 500 nM
- Concentration (Rattus norvegicus [13]): 740 nM

SMILES: Cc1c(N)ccc2c1c1ccccc1n2C(C)C
- NI (Salmonella typhimurium [14]): no increase

- IC50 [1]: 3400 nM
SMILES: CCn1c2ccccc2c2cc(CNC(=O)Cc3ccncc3)ccc21

- IC50 [1]: 390 nM
SMILES: Cc1cc2c(c(C)c1NC(=O)N1CCOCC1)c1ccccc1n2C(C)C

SMILES: Cc1cc2c(cc1N)c1ccccc1n2C(C)C
- Mutation frequency (Salmonella typhimurium [6]): 3

- IC50 [1]: 270 nM
SMILES: CCOc1c(NC(=O)N2CCOCC2)ccc2c1c1ccccc1n2C(C)C

- IC50 [1]: 2 nM
SMILES: Cc1cccc2c3cc(NC(=O)N4CCOCC4)ccc3n(C(C)C)c12

SMILES: Cc1cc2c(c(C)c1N)c1ccccc1n2C(C)C
- NI (Salmonella typhimurium [14]): no increase

SMILES: CC(C)c1c(N)ccc2c1c1ccccc1n2C(C)C
- NI (Salmonella typhimurium [14]): no increase

- IC50 [1]: 440 nM
SMILES: CCn1c2ccccc2c2cccc(NC(=O)CCc3ccncc3)c21

SMILES: CC(C)n1c2ccccc2c2cc(N)ccc21
- Mutation frequency (Salmonella typhimurium [6]): 3

SMILES: CC(C)n1c2ccccc2c2cc(N)c(Cl)cc21
- Mutation frequency (Salmonella typhimurium [6]): 43

- IC50 [1]: > 10000 nM
SMILES: CCn1c2ccccc2c2c(NC(=O)CCc3ccncc3)cccc21

- IC50 [1]: 1 nM
SMILES: CS(=O)(=O)n1c2ccccc2c2cc(NC(=O)CCc3ccncc3)ccc21

- clearance [15]: 0.08 L/h/kg
- bioavailability [16]: 76%
- Vd [17]: 0.41 L/kg
- half-life [18]: 6.4 h
- half-life [19]: 3.7 h
- Tmax [20]: 1 h
- Cmax [21]: 35 µM
- IC50 [1]: 3 nM
- IC50 [22]: 6 nM
- IC50 [23]: 37 nM
- inhibition [24]: 70%
SMILES: Cc1c(NC(=O)N2CCOCC2)ccc2c1c1ccccc1n2C(C)C

- half-life [25]: 0.25 h
- IC50 [1]: 2 nM
- IC50 [26]: 11 nM
- IC50 [27]: 7 nM
- bioavailability [28]: 1%
- IC50 [29]: 2 nM
SMILES: CCn1c2ccccc2c2cc(NC(=O)CCc3ccncc3)ccc21
